From ChEMBL document CHEMBL1240442, “Design and synthesis of novel tricyclic benzoxazines as potent 5-HT(1A/B/D) receptor antagonists leading to the discovery of 6-{2-[4-(2-methyl-5-quinolinyl)-1-piperazinyl]ethyl}-4H-imidazo[5,1-c][1,4]benzoxazine-3-carboxamide (GSK588045)” (J Med Chem, 2010) come the findings set out here.

What all share (type): ADME, organism-based
The nature of series [1]: Clearance in Sprague-Dawley rat blood at 0.5 mg/kg, iv and 1 mg/kg, po. Conditions: whole blood. An outline of the steps: (§1)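 Male Sprague-Dawley rats given 0.5 mg free base/kg iv bolus and 1 mg/kg po. Blood compound levels measured by protein precipitation and HPLC-MS/MS.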
A short description of series [2]: Volume of distribution at steady state in Sprague-Dawley rat at 0.5 mg/kg, iv and 1 mg/kg, po. Conditions: in vivo, read-out: Vdss. A digest of the protocol: as §1
Series [3] is described as follows: Half life in Sprague-Dawley rat at 0.5 mg/kg, iv and 1 mg/kg, po. Conditions: in vivo. An outline of the steps: as §1
The nature of series [4]: Oral bioavailability in Sprague-Dawley rat at 1 mg/kg. Conditions: in vivo. An outline of the steps: as §1
Series [5] can be described thus: Ratio of drug level in brain to blood in Sprague-Dawley rat at 0.5 mg/kg, iv and 1 mg/kg, po after 1 hr. Conditions: brain/whole blood, read-out: BBR.

For orientation: half-life means the time in which the quantity being followed falls by half. Higher therefore signals slow loss. With `Cc1ccc2c(N3CCN(CCc4cccc5c4OCc4c(C(=O)N6CCOCC6)ncn4-5)CC3)cccc2n1`, in series [1], the clearance was 12 mL/min/kg. Further, the Vd in series [2] worked out at 5.5 L/kg. In series [3], this compound had a half-life of 7.6 h. In series [4], the bioavailability turned out to be 65%. For the same compound, the Kp at 1 h in series [5] was 1.7.
Take `Cc1ccc2c(N3CCN(CCc4cccc5c4OCc4c(C(N)=O)ncn4-5)CC3)cccc2n1`: the clearance in series [1] turned out to be 10 mL/min/kg. Further, the Vd in series [2] was found to be 2.9 L/kg. For the same compound, the half-life in series [3] is 4.4 h. For the same compound, the bioavailability in series [4] was 45%. Further, the Kp at 1 h in series [5] came out at 1.1.
In turn, `Cc1ccc2c(N3CCN(CCc4cccc5c4OCc4c(C(=O)N6CCCC6)ncn4-5)CC3)cccc2n1` registered a clearance in series [1] of 20 mL/min/kg. Moreover, the Vd in series [2] was 5 L/kg. The compound further had a half-life in series [3] of 3.1 h. For the same compound, in series [4], the bioavailability turned out to be 43%. Besides, the Kp at 1 h in series [5] stood at 3.2.
`CC(=O)c1ncn2c1COc1c(CCN3CCN(c4cccc5nc(C)ccc45)CC3)cccc1-2` returned a clearance in series [1] of 10 mL/min/kg. Besides, in series [2], the Vd turned out to be 7.1 L/kg. The compound further gave a half-life in series [3] of 8.7 h. Also, the bioavailability in series [4] was found to be 43%. The Kp at 1 h in series [5] came to 2.7.
For `Cc1ccc2c(N3CCN(CCc4cccc5c4OCc4c(C#N)ncn4-5)CC3)cccc2n1` the same measures were 10 mL/min/kg, 3.9 L/kg, 5.1 h, 48% and 1.6.
In the same order, the values of `Cc1ccc2c(N3CCN(CCc4cccc5c4OCc4nnc(C)n4-5)CC3)cccc2n1` are 12 mL/min/kg, 1.6 L/kg, 1.8 h, 51% and 0.5.
`Cc1ccc2c(N3CCN(CCc4cccc5c4OCc4c(C(=O)N(C)C)ncn4-5)CC3)cccc2n1` had a clearance in series [1] of 29 mL/min/kg. The Vd in series [2] turned out to be 3.5 L/kg. This compound also had a half-life in series [3] of 2.1 h. Besides, the bioavailability in series [4] came to 50%. In series [5], the Kp at 1 h amounted to 1.8.
As for `CNC(=O)c1ncn2c1COc1c(CCN3CCN(c4cccc5nc(C)ccc45)CC3)cccc1-2`, the clearance in series [1] was determined as 8 mL/min/kg. In addition, in series [2], the Vd is 3.8 L/kg. This compound showed a half-life in series [3] of 6.3 h. Moreover, the bioavailability in series [4] is 104%. Moreover, the Kp at 1 h in series [5] was determined as 2.4.
